The values below come from ChEMBL document CHEMBL1148178, “Dicranin, an antimicrobial and 15-lipoxygenase inhibitor from the moss Dicranum scoparium” (1993).

Molecules are shown by their SMILES.

Experiment [1] deals with Glycine max. The experiment in a line: Inhibition of soybean 15-LOX at 0.36 uM. The method in brief:
(§1)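 15-Lipoxygenase inhibition assay run with arachidonic acid (40 μM) as the substrate, at the single test concentration given in each line.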

The test system of experiment [2] is Glycine max. The experiment in a line: Inhibition of soybean 15-LOX at 33 ug/ml. In outline:
as §1

For the molecule `Oc1ccccc1O`, the inhibition was 37% in the experiment with Glycine max [1] and 33% with Glycine max [2].

One may read the inhibition as how much of the control response was suppressed.
